Compounds with a hit are over-represented: about 2.8% of the library has one in this group of screens.
CAL PDZ FP-1 – human CAL PDZ-peptide interaction inhibition | purified CAL PDZ, TMR-peptide fluorescence polarization, 1 h | 330,000 compounds, 0.02% hits | inhibition, % at 20 µM | AID 504414 | Q9HD26;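 active means highest replicate inhibition of at least 40%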
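System: purified tagged CAL PDZ domain construct (CerCALP). Schedule: 1 h incubation at room temperature before polarization reading. Medium: 25 mM sodium phosphate pH 7.4, 150 mM NaCl, TCEP, IgG, Thesit. Read-out: percent inhibition from loss of millipolarization. Measured by: FP readout, S and P plane fluorescence. Probe or stimulus: fluorescent TMR peptide probe.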
CAL PDZ FP-2 – blocks peptide binding to the human CAL PDZ domain. purified CAL PDZ, TMR-peptide fluorescence polarization, 1 h. 300,000 compounds, 0.92% hits. inhibition, % at 24.9 µM;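 active means mean inhibition of at least 30% with at least half of replicates also reaching 30%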
SR-BI DiI inh – inhibitors of mouse SR-BI mediated HDL lipid uptake | Q61009 | AID 488896 | inhibition, % at 12.5 µM | 320,000 compounds, 0.96% hits | ldlA[mSR-BI] CHO cells, DiI-HDL uptake fluorescence, 3 h;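 active means mean replicate inhibition of at least 70% and a set share of replicates each scoring 70 or more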
Target sequence (Q61009 whole entry, looked up): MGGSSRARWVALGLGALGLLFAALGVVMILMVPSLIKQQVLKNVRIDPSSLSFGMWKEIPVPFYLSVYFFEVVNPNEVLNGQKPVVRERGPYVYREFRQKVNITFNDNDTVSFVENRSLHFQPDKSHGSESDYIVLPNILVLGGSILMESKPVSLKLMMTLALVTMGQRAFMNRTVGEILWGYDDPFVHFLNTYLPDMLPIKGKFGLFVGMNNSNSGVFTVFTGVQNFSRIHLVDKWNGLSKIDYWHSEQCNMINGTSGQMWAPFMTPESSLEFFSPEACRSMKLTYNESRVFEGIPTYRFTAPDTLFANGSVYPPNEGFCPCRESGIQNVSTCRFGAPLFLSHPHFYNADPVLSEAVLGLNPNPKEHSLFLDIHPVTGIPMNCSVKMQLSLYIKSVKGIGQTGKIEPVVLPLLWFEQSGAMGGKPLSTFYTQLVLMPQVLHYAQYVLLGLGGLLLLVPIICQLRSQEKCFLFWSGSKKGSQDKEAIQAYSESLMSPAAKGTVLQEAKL
dFosB activator – enhances mouse delta FosB homodimer DNA binding; 340,000 compounds, 0.99% hits; purified delta FosB, TAMRA-CDK5 oligo fluorescence polarization; percent of positive-control signal above neutral wells; activation, % at 25 µM; P13346;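 active means mean activation above about 17%, with every replicate also reaching it, limit read from the data, passing the limit was not always enough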
SR-BI DiI-HDL act – SR-BI HDL lipid transfer activation. CHO ldlA[mSR-BI] cells, DiI-HDL uptake fluorescence, 3 h; 100 = double the neutral-control signal. activation, % at 12.5 µM. 320,000 compounds, 0.096% hits;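 active means mean replicate activation of at least 60% and every replicate at or above 60%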
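material = CHO ldlA[mSR-BI] cells | medium = Ham's F12 with 0.5% BSA, HEPES 25 mM, pH 7.4 | reagent = fluorescent DiI-HDL, 10 µg/mL final | compound dosing = single-point compound dose | incubation = 3 h, 37 °C | measured by = bottom-read fluorescence, 550/595 nm | measure = HDL uptake via cellular fluorescence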
Of the large screens only hits and unclear results are named; the others gave an inactive call.

CC1CN(CCCCOc2ccc(C(C)C)cc2)CC(C)O1 (centres undefined)	none
CCS(=O)(=O)N1CCC(C(=O)NCc2ccc3c(c2)OCO3)CC1	none
CCOc1ccc(OCC)c(NC(=O)CCNS(=O)(=O)c2cc(Br)cnc2N)c1	none
O=C(CSc1nnc(CNC(=O)c2ccccc2F)o1)NC1CCCC1	CAL PDZ FP-2 36.9
O=C1CSCC(=O)N1Cc1ccc(Cl)c(Cl)c1	CAL PDZ FP-2 43 (no result: CAL PDZ FP-1)
COc1ccc(C(CNC(=O)CCNS(=O)(=O)c2ccc(C)cc2)N2CCOCC2)cc1 (centres undefined)	none
O=C(NCCC1=CCCCC1)c1cc(-c2ccncc2)nc2ccccc12	none
CCN(C[C@H]1N[C@@](C)(C(=O)OC)[C@H]2C(=O)N(Cc3ccccc3)C(=O)[C@@H]12)C(=O)Nc1ccc(Cl)cc1	none
COc1ccc(/C=N/NC(=O)c2cccnc2)cc1	none
COc1ccccc1NC(=O)Nc1nc(CC(=O)Nc2ccc(OC)c(OC)c2)cs1	SR-BI DiI inh 82
CC(C)Cn1c(N)c(C=O)c(=O)n(C)c1=O	none
[O-][n+]1nc2ccccc2c2ccccc21	none
CSc1cccc(NC(=S)NCCCN2CCN(c3ccc(F)cc3)CC2)c1	SR-BI DiI-HDL act 200.7
c1ccc(Nc2nc(Nc3ccccc3)nc(N3CCNCC3)n2)cc1	none
CC1CCN(S(=O)(=O)c2ccc3c(c2)N(C)C(=O)CC(=O)N3C)CC1	none
O=C(Nc1ncc(Cc2ccc(C(F)(F)F)cc2)s1)c1ccc(-c2cccc([N+](=O)[O-])c2)o1	none
Cc1cc(NC(=O)c2sc(Nc3ccc(F)c(Cl)c3)nc2N)no1	SR-BI DiI inh 87
O=C1OC(CCl)CN1Cc1c(Cl)cccc1Cl (centres undefined)	none (no result: SR-BI DiI inh, SR-BI DiI-HDL act)
CCN1/C(=C/c2ccc3ccccc3[n+]2CC)C=Cc2ccccc21	SR-BI DiI inh 86.6
CCOC(=O)[C@@H]1[C@H]2COc3ccc(Br)cc3[C@H]2N2C(=O)N(c3ccc(Cl)cc3)C(=O)[C@]12C	none
COc1ccc(-c2sc3cc4c(cc3c2C#Cc2ccc(N)cc2)OCO4)cc1	SR-BI DiI inh 92.6
CC(C)C[C@@H](CN1CCC[C@@H]1CN1C(=O)C(=O)NC[C@@H]1Cc1ccccc1)N1C[C@H](Cc2ccc(O)cc2)N(CCc2ccccc2)C(=O)C1=O	none (no result: SR-BI DiI inh, SR-BI DiI-HDL act)
Cc1ccc(N(C)S(=O)(=O)c2cc3c(cc2C)NC(=O)CO3)cc1	none (no result: CAL PDZ FP-2)
Cn1nc(C(=O)Nc2ccc(Cl)c(S(=O)(=O)N3CCOCC3)c2)c2ccccc2c1=O	none (no result: SR-BI DiI-HDL act)
O=C(COC(=O)c1ccc[nH]c1=O)NCC1CCCO1 (centres undefined)	CAL PDZ FP-2 56.5
Cc1ccc(S(=O)(=O)N2CCC(C(=O)NCC(C)(C)N3CCOCC3)CC2)c(C)c1	none
COc1ccc(C(=O)N2CCN(C(=O)C3CCCO3)CC2)cc1[N+](=O)[O-] (centres undefined)	none
C/C(=N\Nc1ccc([N+](=O)[O-])cc1)c1ccc(C#N)cc1	SR-BI DiI inh 78
CCOc1ccccc1C(=O)NCC(=O)N(C)Cc1cccnc1	none
CCOC(=O)C1=C(C)C/C(=N\NC(=O)c2ccccc2O)CC1	CAL PDZ FP-2 86
CC(C)Oc1ccc(S(=O)(=O)N2CCOCC2)cc1NC(=O)c1cc([N+](=O)[O-])ccc1N1CCOCC1	none
COc1ccc(/C=N/N=C2/NC(=O)C(CC(=O)NC(N)=O)S2)cc1 (centres undefined)	CAL PDZ FP-2 49.1, dFosB activator 19.1
Cc1ccc(N(CC(=O)NCc2ccccc2)S(=O)(=O)c2c(C)noc2C)cc1	none
Cc1ccccc1Nc1c([N+](=O)[O-])ccc2c1=NC1(CCCCC1)N=2	SR-BI DiI inh 82.6 (no result: CAL PDZ FP-2)
CC(C)N=c1cc2n(-c3ccc(Cl)cc3)c3ccccc3nc-2cc1Nc1ccc(Cl)cc1	SR-BI DiI inh 83.1
COc1ccc(C(=O)Nc2ccccc2C(=O)Nc2ccncc2)cc1	none (no result: CAL PDZ FP-2)
COc1ccc(C(=O)Nc2nnc(S(=O)(=O)Cc3ccc(F)cc3)s2)cc1	none
CC(C)CCC(CCN1CCCC1)c1ccc2c(c1)OCO2 (centres undefined)	CAL PDZ FP-2 74.4
CN(CC1CCCO1)S(=O)(=O)c1ccc(C(=O)N2CCN(c3ccccc3)CC2)cc1 (centres undefined)	CAL PDZ FP-2 active
Cc1ccc(-c2cc(C(F)F)n3ncc(C(=O)N4CCN(c5ccccn5)CC4)c3n2)cc1	SR-BI DiI inh 77.9 (no result: CAL PDZ FP-2)
CC(=O)Nc1ccc(NC(=O)C(C)N(C)CC(=O)Nc2ccccc2Br)cc1 (centres undefined)	CAL PDZ FP-2 33.1
Cc1cccc(Nc2nc(N)c([N+](=O)[O-])c(NCCO)n2)c1	CAL PDZ FP-2 46.9
COc1ccc2[nH]cc(CCNS(=O)(=O)c3ccc(NC(C)=O)cc3)c2c1	none
O=C(N[C@@H](Cc1c[nH]c2ccccc12)C(=O)O)C1CCN(S(=O)(=O)c2cccs2)CC1	CAL PDZ FP-2 70.6 (no result: CAL PDZ FP-1)
O=C(Oc1ccc(OC(=O)N2CCOCC2)cc1)c1ccccc1	none (no result: CAL PDZ FP-2)
Cn1nnnc1SCc1cccc2ccccc12	CAL PDZ FP-2 34 (no result: CAL PDZ FP-1)
O=C(/C=C/c1ccccc1Cl)NCCCn1ccnc1	none (no result: CAL PDZ FP-2)
CCn1c(=O)c2cc(C(=O)NCCN3CCOCC3)sc2c2ccccc21	SR-BI DiI inh 88
Cc1cc(C)cc(NC(=O)Cn2nnc(C(=O)NCCc3ccccc3)c2N)c1	dFosB activator 83
Cc1ccc(C)c(NC(=O)CSc2nnc(-c3ccccc3C)o2)c1	none (no result: CAL PDZ FP-2)
CN(CCOc1ccc(Cl)cc1)C(=O)c1cccc(S(=O)(=O)N2CCN(c3ccc(F)cc3)CC2)c1	none (no result: CAL PDZ FP-2)
CCN(c1ccccc1)S(=O)(=O)c1ccc(C(=O)N2CCN(c3ccccc3)CC2)cc1	CAL PDZ FP-2 85
COc1ccccc1Nc1nc(-c2sc(NC(=O)c3ccco3)nc2C)cs1	SR-BI DiI inh 85
COc1ccc(CNC(=O)Cn2nc(-c3ccc4c(c3)OCCO4)ccc2=O)cc1	none
CC(=O)Nc1cccc(OCCCNC(=O)C2CCC2)c1	none
O=C(Nc1nc(-c2cccc3ccccc23)cs1)c1ccc2c(c1)S(=O)(=O)c1ccccc1C2=O	SR-BI DiI inh 73
COc1ccc(-c2ccc(-c3nc4c(c(=O)[nH]c(=O)n4Cc4ccccc4)n3C)o2)c([N+](=O)[O-])c1	SR-BI DiI inh 71.8
CC1CN(CCCCOc2ccc(Cl)c3ccccc23)CC(C)O1 (centres undefined)	CAL PDZ FP-2 43
Cc1nn(Cc2ccccc2)c(Cl)c1C(=O)NCc1ccco1	CAL PDZ FP-2 59.2
CC(C)(C)NC(=O)CN(CC1CCCO1)C(=O)CNS(=O)(=O)c1ccc(F)cc1 (centres undefined)	none (no result: SR-BI DiI inh, SR-BI DiI-HDL act)
Cc1ccc(NC(=O)Cn2cc(C=O)c3ccccc32)cc1C	dFosB activator 20.1 (no result: CAL PDZ FP-1)
CC1C/C(=N\NC(N)=S)c2cc(Cl)ccc2S1 (centres undefined)	SR-BI DiI inh 80.1 (no result: CAL PDZ FP-2)
Cc1ccc(O)c(NC(=S)NC(=O)CC(C)C)c1	none
CCOc1ccc(Cl)cc1CNCCCSc1ncccn1	CAL PDZ FP-2 70
Cc1cc(NC(=O)CSc2nnc3ccccn23)no1	CAL PDZ FP-2 78.4
Cc1cccc(/C=C2\Sc3ccc(C(=O)NCC4CCCO4)cc3N(C)C2=O)c1 (centres undefined)	SR-BI DiI inh 92
Cc1[nH]c2ccccc2c1C(=O)C(=O)NC1CC1	none
